# Test results published in the M2OR odorant receptor database.
# Assays:
# Settings in all cases: stereoisomer not certain
# UniProt Q8VFP5 = target: T1, UniProt Q8VFP5
# T1 sequence (whole entry): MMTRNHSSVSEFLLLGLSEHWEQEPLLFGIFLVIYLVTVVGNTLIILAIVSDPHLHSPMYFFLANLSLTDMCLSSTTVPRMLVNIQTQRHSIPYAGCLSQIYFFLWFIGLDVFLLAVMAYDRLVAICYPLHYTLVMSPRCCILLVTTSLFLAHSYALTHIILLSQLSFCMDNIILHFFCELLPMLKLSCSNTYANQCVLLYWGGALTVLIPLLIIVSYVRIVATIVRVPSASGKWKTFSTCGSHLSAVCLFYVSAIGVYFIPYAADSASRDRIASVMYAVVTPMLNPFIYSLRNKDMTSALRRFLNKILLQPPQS
# Summary of the method: (§1)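 Assay methods differ from source to source, frequently being transient luciferase assays in mammalian cell lines. For each receptor–molecule pair, the label responsive (active) applies when the original authors judged the measured signal statistically different from baseline, and non-responsive (inactive) applies otherwise.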
# UniProt Q8VG01 = target: T2, UniProt Q8VG01
# T2 sequence (whole entry): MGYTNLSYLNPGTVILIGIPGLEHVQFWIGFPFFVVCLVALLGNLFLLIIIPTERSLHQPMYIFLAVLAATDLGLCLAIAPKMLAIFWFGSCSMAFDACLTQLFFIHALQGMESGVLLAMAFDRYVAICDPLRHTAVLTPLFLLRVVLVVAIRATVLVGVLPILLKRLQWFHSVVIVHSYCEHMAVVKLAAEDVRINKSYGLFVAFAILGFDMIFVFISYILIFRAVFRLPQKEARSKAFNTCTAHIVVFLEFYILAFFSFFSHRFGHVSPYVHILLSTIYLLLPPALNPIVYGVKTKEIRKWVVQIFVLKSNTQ
# Summary of the method: as §1
# UniProt Q8VFZ6 = target: T3, UniProt Q8VFZ6
# T3 sequence (whole entry): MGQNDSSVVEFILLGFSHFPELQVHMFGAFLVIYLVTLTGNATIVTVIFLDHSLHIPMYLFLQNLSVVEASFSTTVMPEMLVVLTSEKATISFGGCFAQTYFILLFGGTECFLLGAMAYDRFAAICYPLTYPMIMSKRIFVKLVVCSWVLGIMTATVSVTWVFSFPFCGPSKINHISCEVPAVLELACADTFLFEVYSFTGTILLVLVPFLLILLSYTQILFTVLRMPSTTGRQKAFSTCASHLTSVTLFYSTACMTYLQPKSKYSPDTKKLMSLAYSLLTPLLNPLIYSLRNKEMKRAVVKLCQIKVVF
# Summary of the method: as §1
# UniProt Q8VG22 = target: T4, UniProt Q8VG22
# T4 sequence (whole entry): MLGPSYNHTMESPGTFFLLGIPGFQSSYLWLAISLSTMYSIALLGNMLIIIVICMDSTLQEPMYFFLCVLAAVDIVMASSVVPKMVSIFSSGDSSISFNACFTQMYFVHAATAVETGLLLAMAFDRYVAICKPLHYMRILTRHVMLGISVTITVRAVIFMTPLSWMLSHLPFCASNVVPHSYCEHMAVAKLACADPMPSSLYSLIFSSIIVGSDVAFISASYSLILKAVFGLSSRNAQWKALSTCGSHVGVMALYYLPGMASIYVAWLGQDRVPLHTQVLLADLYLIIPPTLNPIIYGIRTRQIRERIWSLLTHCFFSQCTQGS
# Summary of the method: as §1
# UniProt Q8VG26 = target: UniProt Q8VG26
# Chain of UniProt Q8VG26 (Q8VG26 as listed by the source): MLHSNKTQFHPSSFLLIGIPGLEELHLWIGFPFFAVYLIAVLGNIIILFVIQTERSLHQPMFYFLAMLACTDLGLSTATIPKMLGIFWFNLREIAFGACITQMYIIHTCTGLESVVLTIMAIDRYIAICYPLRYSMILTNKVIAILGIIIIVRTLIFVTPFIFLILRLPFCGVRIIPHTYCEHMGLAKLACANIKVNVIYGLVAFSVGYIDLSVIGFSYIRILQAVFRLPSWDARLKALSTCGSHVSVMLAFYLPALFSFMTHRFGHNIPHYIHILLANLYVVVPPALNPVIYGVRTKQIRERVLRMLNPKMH
# Summary of the method: as §1
# UniProt Q8VFV2 = target: UniProt Q8VFV2
# Chain of UniProt Q8VFV2 (Q8VFV2 as listed by the source): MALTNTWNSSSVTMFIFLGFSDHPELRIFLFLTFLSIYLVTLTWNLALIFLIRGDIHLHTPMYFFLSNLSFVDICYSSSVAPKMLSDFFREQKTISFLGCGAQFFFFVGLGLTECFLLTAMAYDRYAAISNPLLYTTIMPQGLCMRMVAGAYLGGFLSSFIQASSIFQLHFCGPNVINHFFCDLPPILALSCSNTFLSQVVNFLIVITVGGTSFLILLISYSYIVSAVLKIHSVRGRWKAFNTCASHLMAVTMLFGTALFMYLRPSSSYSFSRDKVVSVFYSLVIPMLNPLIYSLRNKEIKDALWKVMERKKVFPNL
# Summary of the method: as §1
# UniProt Q8VFV3 = target: UniProt Q8VFV3
# Chain of UniProt Q8VFV3 (Q8VFV3 as listed by the source): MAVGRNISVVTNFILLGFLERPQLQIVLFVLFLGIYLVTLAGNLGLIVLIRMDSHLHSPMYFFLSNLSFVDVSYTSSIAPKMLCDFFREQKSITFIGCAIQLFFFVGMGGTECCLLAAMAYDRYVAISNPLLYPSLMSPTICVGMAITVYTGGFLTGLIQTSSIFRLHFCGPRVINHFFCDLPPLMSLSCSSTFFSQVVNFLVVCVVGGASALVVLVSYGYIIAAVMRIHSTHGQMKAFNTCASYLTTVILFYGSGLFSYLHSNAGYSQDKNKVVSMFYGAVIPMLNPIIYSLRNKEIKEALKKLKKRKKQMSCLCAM
# Summary of the method: as §1
# UniProt Q8VFV8 = target: UniProt Q8VFV8
# Chain of UniProt Q8VFV8 (Q8VFV8 as listed by the source): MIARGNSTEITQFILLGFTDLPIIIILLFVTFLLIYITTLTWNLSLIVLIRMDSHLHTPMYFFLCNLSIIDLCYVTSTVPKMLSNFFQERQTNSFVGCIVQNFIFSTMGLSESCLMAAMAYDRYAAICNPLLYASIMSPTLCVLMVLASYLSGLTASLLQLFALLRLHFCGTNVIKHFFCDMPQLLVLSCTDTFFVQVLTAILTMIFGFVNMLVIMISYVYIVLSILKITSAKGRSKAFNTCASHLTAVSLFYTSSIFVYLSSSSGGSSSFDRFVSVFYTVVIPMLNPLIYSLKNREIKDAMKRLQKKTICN
# Summary of the method: as §1
# UniProt Q8VFW7 = target: UniProt Q8VFW7
# Chain of UniProt Q8VFW7 (Q8VFW7 as listed by the source): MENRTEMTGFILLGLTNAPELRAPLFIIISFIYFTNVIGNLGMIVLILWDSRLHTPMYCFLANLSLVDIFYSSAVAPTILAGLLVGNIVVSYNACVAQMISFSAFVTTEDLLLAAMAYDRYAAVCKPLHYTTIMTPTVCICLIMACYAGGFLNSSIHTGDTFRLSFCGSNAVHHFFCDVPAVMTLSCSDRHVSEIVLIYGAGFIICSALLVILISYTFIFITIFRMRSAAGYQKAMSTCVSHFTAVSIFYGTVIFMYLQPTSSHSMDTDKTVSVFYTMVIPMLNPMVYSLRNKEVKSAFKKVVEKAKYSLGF
# Summary of the method: as §1
structure (smiles),measurement,setting,value
CC(=O)OCc1ccc2c(c1)OCO2,odorant receptor agonist call,UniProt Q8VFP5,inactive
same,odorant receptor agonist call,UniProt Q8VG01,inactive
CCCCCCC(=O)[O-].[H+],odorant receptor agonist call,UniProt Q8VFZ6,inactive
same,odorant receptor agonist call,UniProt Q8VG01,active
same,odorant receptor agonist call,UniProt Q8VG22,inactive
same,odorant receptor agonist call,UniProt Q8VG26,inactive
C=C(C)C1CC=C(C)CC1 (centres undefined),odorant receptor agonist call,UniProt Q8VFP5,inactive
same,odorant receptor agonist call,UniProt Q8VG01,inactive
CCC=CCCCCC=O,odorant receptor agonist call,UniProt Q8VFP5,inactive
same,odorant receptor agonist call,UniProt Q8VG01,active
CC1CCCCCCCCCCCCC(=O)C1 (centres undefined),odorant receptor agonist call,UniProt Q8VFV2,inactive
same,odorant receptor agonist call,UniProt Q8VFV3,inactive
same,odorant receptor agonist call,UniProt Q8VFV8,inactive
same,odorant receptor agonist call,UniProt Q8VFW7,inactive
Cc1occc1SSc1ccoc1C,odorant receptor agonist call,UniProt Q8VFP5,inactive
same,odorant receptor agonist call,UniProt Q8VG01,inactive
CC(C)CS,odorant receptor agonist call,UniProt Q8VFP5,inactive
same,odorant receptor agonist call,UniProt Q8VG01,inactive
CCC(C(=O)O)c1ccccc1 (centres undefined),odorant receptor agonist call,UniProt Q8VFZ6,inactive
same,odorant receptor agonist call,UniProt Q8VG01,inactive
same,odorant receptor agonist call,UniProt Q8VG22,inactive
CCCCCCC(=O)OCCCC,odorant receptor agonist call,UniProt Q8VFP5,inactive
same,odorant receptor agonist call,UniProt Q8VG01,active
CC(C)CCN,odorant receptor agonist call,UniProt Q8VFP5,inactive
same,odorant receptor agonist call,UniProt Q8VG01,inactive
CCCCCCC=CC=O,odorant receptor agonist call,UniProt Q8VFP5,inactive
same,odorant receptor agonist call,UniProt Q8VG01,inactive
O=C(OCc1ccccc1)c1ccccc1O,odorant receptor agonist call,UniProt Q8VFP5,inactive
same,odorant receptor agonist call,UniProt Q8VG01,inactive
